# Experiments:
# Rattus norvegicus [1] = assay: Antiinflammatory activity against albino rats assessed as inhibition of carrageenan-induced paw edema at 15 mg/kg, po measured after 2 hrs relative to control; type: functional
# How it was run: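 Winter carrageenan rat paw oedema model in adult albino rats of both sexes (100-140 g). Compounds given orally before carrageenan injection into the paw. Oedema inhibition % versus untreated control read at 2-4 h post-carrageenan. Significance versus control was tested at P < 0.05, 0.01 and 0.001. Animal work approved by the Umm Al-Qura University pharmacy ethics committee.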
# Rattus norvegicus [2] = assay: Antiinflammatory activity against albino rats assessed as inhibition of carrageenan-induced paw edema at 15 mg/kg, po measured after 4 hrs relative to control; type: functional
# How it was run: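 Carrageenan rat paw edema (Winter method) in male and female adult albino rats (100-140 g). […] Swelling inhibition expressed as % of control at 2-4 h after carrageenan injection.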
smiles,measurement,setting,value
COc1ccc2c(c1)c(CC(=O)O)c(C)n2C(=O)c1ccc(Cl)cc1 [INDOMETHACIN],inhibition in vivo at 15 mg/kg,Rattus norvegicus [1],32.3%
same,inhibition in vivo at 15 mg/kg,Rattus norvegicus [2],56.4%
